In ChEMBL document CHEMBL1149584, “Synthesis and structure-activity relationships of new antiproliferative and proapoptotic retinoid-related biphenyl-4-yl-acrylic acids” (Bioorg Med Chem, 2007):
Blank lines part the entries; values can stand above or below the compound they belong to. The source made the active and inactive calls. The rule behind the calls is not given here.

How the values were obtained:
[1] = tested on: IGROV-1; assay: Induction of DNA damage in IGROV1 cells assessed as RPA2 protein phosphorylation after 6 hrs; type: functional, cell-based; conditions: Homo sapiens
[2] = tested on: IGROV-1; assay: Induction of DNA damage in IGROV1 cells assessed as p53 protein phosphorylation after 6 hrs; type: functional, cell-based; conditions: Homo sapiens
[3] = molecular target: T1, MAP kinase p38 (Homo sapiens) (UniProt O15264+Q15759+Q16539+P53778); assay: Activation of p38 kinase in IGROV1/Pt1 cells with p53 mutation assessed as phosphorylation after 18 hrs; type: cell-based; conditions: IGROV-1
How it was run: (§1)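 Cells treated for 18 h at each compound's IC₈₀ concentration. Lysates analyzed by Western blot with phospho-specific antibodies to detect activated JNK and p38.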

[4] = Antiproliferative activity against human cisplatin-resistant IGROV1/Pt1 cells with p53 mutation after 72 hrs; type: functional, cell-based, IGROV-1
How it was run: (§2)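 Ovarian carcinoma cells in log-phase growth were seeded in duplicate. Drug was added 24 h after seeding and exposure lasted 72 h. Cells were harvested and counted with a cell counter. IC₅₀ is the concentration giving a 50% drop in cell number versus untreated control.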

[5] = tested on: IGROV-1; assay: Induction of apoptosis in IGROV1 cells after 72 hrs by TUNEL assay; type: functional, Homo sapiens; parameters: concentration or dose not given beside the values
How it was run: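 Cells exposed to drug for 72 h, fixed in 4% paraformaldehyde for 60 min at room temperature, then washed and resuspended in ice-cold PBS. Apoptosis detected by TUNEL and analyzed by flow cytometry.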

[6] = tested on: IGROV-1; assay: Antiproliferative activity against human IGROV1 cells after 72 hrs; type: functional, cell-based; conditions: IGROV-1, 72 h; how it was run: as §2
[7] = tested on: NB-4; assay: Antiproliferative activity against human NB4 cells after 72 hrs; type: functional, cell-based; conditions: NB-4, 72 h
How it was run: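 Leukemia cells were exposed to drug for 24 h, and growth inhibition was assessed at 72 h by cell counting. IC₅₀ is the concentration giving a 50% drop in cell number versus untreated control.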

[8] = tested on: IGROV-1; assay: Cell cycle arrest in IGROV1 cells assessed as accumulation at G1/S phase by FAC scan flow cytometry; type: functional, cell-based; conditions: Homo sapiens
How it was run: (§3)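 Cells treated at the IC₈₀ concentration. Cell cycle distribution of propidium iodide-stained cells measured by FACScan flow cytometry at 24, 48 and 72 h of treatment. One experiment representative of three.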

[9] = tested on: IGROV-1; assay: Cell cycle arrest in IGROV1 cells assessed as accumulation at subG1 phase by FAC scan flow cytometry; type: functional, cell-based; conditions: Homo sapiens, TDE = time-dependent effect; how it was run: as §3
[10] = molecular target: T1, MAP kinase p38 (Homo sapiens); assay: Activation of p38 kinase in IGROV1 cells assessed as phosphorylation after 18 hrs; type: cell-based; conditions: IGROV-1; how it was run: as §1
[11] = molecular target: c-Jun N-terminal kinase, JNK (Homo sapiens) (UniProt P45983+P53779+P45984); assay: Activation of JNK in IGROV1 cells assessed as phosphorylation after 18 hrs; type: cell-based; conditions: IGROV-1; how it was run: as §1
[12] = tested on: IGROV-1; assay: Induction of DNA damage in IGROV1 cells assessed as H2AX histone phosphorylation after 6 hrs; type: functional, cell-based; conditions: Homo sapiens
[13] = Homo sapiens, IGROV-1/Pt1, 72 h

Activity [3]: Active
Structure (SMILES): O=C(O)/C=C/c1ccc(-c2ccc(O)c(C34CC5CC(CC(C5)C3)C4)c2)cc1 [ADAROTENE]
Activity [1]: Active | Activity [2]: Active | IC50 [4, 13]: 400 nM | Activity [5]: 51%

Structure (SMILES): O=C(O)/C=C/c1ccc(-c2cc(CO)c(O)c(C34CC5CC(CC(C5)C3)C4)c2)cc1
Activity [1]: Active | Activity [2]: Active | IC50 [6]: 760 nM | IC50 [4]: 1040 nM | IC50 [7]: 190 nM | Activity [5]: 45%

Structure (SMILES): O=C(O)/C=C/c1ccc(-c2cc3c(c(C45CC6CC(CC(C6)C4)C5)c2)OCCO3)cc1
Activity [8]: Active | Activity [9]: tde | Activity [1]: Active | Activity [2]: Active | IC50 [6]: 230 nM | IC50 [4, 13]: 480 nM | IC50 [7]: 110 nM | Activity [5]: 30%

Structure (SMILES): O=Cc1cc(-c2ccc(/C=C/C(=O)O)cc2)cc(C23CC4CC(CC(C4)C2)C3)c1O
IC50 [6]: 1640 nM | IC50 [4, 13]: 2720 nM | IC50 [7]: 1610 nM

Structure (SMILES): COc1c(O)cc(-c2ccc(/C=C/C(=O)O)cc2)cc1C12CC3CC(CC(C3)C1)C2
Activity [8]: Active | Activity [9]: tde | Activity [1]: Active | Activity [2]: Active | IC50 [6]: 570 nM | IC50 [4, 13]: 970 nM | IC50 [7]: 550 nM | Activity [5]: 20%

Structure (SMILES): CC(=O)NCc1cc(-c2ccc(/C=C/C(=O)O)cc2)cc(C23CC4CC(CC(C4)C2)C3)c1O
IC50 [6]: 1240 nM | IC50 [4, 13]: 2890 nM | IC50 [7]: 990 nM

Activity [10]: Active | Activity [11]: Active
Structure (SMILES): O=C(O)/C=C/c1ccc(-c2cc3c(c(C45CC6CC(CC(C6)C4)C5)c2)OCO3)cc1
Activity [8]: Active | Activity [9]: tde | Activity [1]: Active | Activity [2]: Active | IC50 [6]: 390 nM | IC50 [4, 13]: 460 nM | IC50 [7]: 260 nM | Activity [5]: 50%

Structure (SMILES): COc1cc(-c2ccc(/C=C/C(=O)O)cc2)cc(C23CC4CC(CC(C4)C2)C3)c1OC
IC50 [6]: 710 nM | IC50 [4, 13]: 2400 nM | IC50 [7]: 1890 nM

Structure (SMILES): COc1ccc(-c2ccc(/C=C(/Br)C(=O)O)cc2)cc1C12CC3CC(CC(C3)C1)C2
IC50 [6]: 30600 nM | IC50 [4, 13]: > 10000 nM | IC50 [7]: 41000 nM

Structure (SMILES): O=C(O)C#Cc1ccc(-c2cc3c(c(C45CC6CC(CC(C6)C4)C5)c2)OCO3)cc1
IC50 [6]: 3600 nM | IC50 [4, 13]: 4800 nM | IC50 [7]: 2000 nM

Structure (SMILES): COc1cc(-c2ccc(/C=C/C(=O)O)cc2)cc(C23CC4CC(CC(C4)C2)C3)c1O
IC50 [6]: 520 nM | IC50 [7]: 270 nM

Structure (SMILES): COc1ccc(-c2ccc(C#CC(=O)O)cc2)cc1C12CC3CC(CC(C3)C1)C2
IC50 [6]: 1700 nM | IC50 [4, 13]: 4800 nM

Structure (SMILES): O=C(O)/C(Br)=C\c1ccc(-c2cc3c(c(C45CC6CC(CC(C6)C4)C5)c2)OCO3)cc1
IC50 [6]: 36600 nM | IC50 [4, 13]: 34100 nM | IC50 [7]: 72300 nM

Structure (SMILES): O=C(O)/C=C/c1ccc(-c2cccc(C34CC5CC(CC(C5)C3)C4)c2)cc1
IC50 [6]: 18800 nM | IC50 [4, 13]: 21900 nM

Structure (SMILES): COc1ccc(-c2ccc(/C=C/C(=O)O)cc2)cc1C12CC3CC(CC(C3)C1)C2
Activity [8]: Active | Activity [12]: Active | Activity [9]: tde | Activity [1]: Active | Activity [2]: Active | IC50 [6]: 1190 nM | IC50 [4, 13]: 1430 nM | IC50 [7]: 1100 nM | Activity [5]: 47%

Structure (SMILES): Cl.NCc1cc(-c2ccc(/C=C/C(=O)O)cc2)cc(C23CC4CC(CC(C4)C2)C3)c1O
Activity [8]: Active | Activity [9]: tde | Activity [1]: Active | Activity [2]: Active | IC50 [6]: 450 nM | IC50 [4, 13]: 390 nM | IC50 [7]: 180 nM | Activity [5]: 55%

Structure (SMILES): COc1ccc(-c2ccc(/C=C(\Br)C(=O)O)cc2)cc1C12CC3CC(CC(C3)C1)C2
IC50 [6]: > 20000 nM | IC50 [4, 13]: > 20000 nM | IC50 [7]: 17900 nM
